Most compounds without a hit are left out; they make up all but 2% or so of the library.
IMP-1 inhibitor = blocks Pseudomonas aeruginosa IMP-1 metallo-beta-lactamase; inhibition, % at 5.6 µM; purified IMP-1, nitrocefin hydrolysis, epi-absorbance fluorescence; 290,000 tested, 0.45% active;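 active means inhibition above the mean plus 3 SD of all compounds in the same screening run, cut at about 4.5% in these data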;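 further: 0% = IMP-1 with DMSO and 100% = DMSO wells lacking enzyme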
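System: purified recombinant IMP-1 beta-lactamase. Medium: Zinc- and detergent-supplemented HEPES buffer, pH 7.1. Compound: one 5.6 µM dose […]. Schedule: 15 min preincubation plus 25 min reaction at 25 °C. Technique: Epi-absorbance fluorescence, 480 nm excitation, 530 nm emission.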
PLC-beta3 inh = inhibitors of human phospholipase C beta3; Q01970; Purified PLC-beta3, fluorogenic substrate, fluorescence; inhibition, % at 12.2 µM; 370,000 tested, 0.18% active; AID 720704; in the data active means inhibition above about 11%;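 further: 0% = median of compound wells on plate and 100% = full blocker control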
PLCg1 inh = blocks human PLC-gamma1 enzyme activity; 370,000 tested, 0.84% active; P19174; purified PLC-gamma1, fluorogenic substrate, fluorescence; inhibition, % at 12.2 µM; in the data active means inhibition above about 9.5%
Target sequence (P19174 whole entry, looked up): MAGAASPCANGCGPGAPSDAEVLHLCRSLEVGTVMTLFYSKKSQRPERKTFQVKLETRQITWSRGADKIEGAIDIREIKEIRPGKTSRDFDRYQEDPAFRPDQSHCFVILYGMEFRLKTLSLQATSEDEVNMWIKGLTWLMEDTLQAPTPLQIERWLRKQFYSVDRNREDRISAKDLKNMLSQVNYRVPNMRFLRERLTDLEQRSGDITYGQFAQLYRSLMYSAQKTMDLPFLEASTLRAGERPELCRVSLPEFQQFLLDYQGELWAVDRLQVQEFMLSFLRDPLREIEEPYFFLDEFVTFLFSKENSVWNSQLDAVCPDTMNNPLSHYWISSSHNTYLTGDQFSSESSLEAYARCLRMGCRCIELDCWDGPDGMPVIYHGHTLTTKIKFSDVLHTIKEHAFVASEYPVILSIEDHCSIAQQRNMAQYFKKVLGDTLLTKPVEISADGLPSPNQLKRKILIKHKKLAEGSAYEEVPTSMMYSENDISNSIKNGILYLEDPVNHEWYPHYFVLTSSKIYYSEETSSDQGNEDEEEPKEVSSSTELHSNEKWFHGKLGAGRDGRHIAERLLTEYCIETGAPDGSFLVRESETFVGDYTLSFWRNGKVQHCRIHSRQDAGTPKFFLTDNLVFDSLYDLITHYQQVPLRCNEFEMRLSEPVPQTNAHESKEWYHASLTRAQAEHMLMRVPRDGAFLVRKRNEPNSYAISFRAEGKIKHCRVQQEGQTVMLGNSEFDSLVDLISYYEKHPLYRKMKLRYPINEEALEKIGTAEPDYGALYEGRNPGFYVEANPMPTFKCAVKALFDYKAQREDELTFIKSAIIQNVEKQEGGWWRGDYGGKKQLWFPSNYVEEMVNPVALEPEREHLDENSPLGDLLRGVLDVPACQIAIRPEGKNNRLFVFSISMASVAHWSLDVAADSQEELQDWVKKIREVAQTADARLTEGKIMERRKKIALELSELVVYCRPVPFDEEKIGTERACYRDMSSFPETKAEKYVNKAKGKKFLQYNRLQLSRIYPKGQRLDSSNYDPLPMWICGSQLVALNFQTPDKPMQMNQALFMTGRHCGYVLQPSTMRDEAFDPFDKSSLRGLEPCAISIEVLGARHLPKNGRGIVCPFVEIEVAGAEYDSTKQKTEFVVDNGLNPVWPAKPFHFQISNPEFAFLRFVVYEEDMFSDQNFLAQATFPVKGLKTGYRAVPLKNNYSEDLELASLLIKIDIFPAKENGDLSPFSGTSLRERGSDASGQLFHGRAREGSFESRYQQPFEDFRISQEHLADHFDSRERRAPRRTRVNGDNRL
VIM-2 inhibitor = blocks Pseudomonas aeruginosa VIM-2 metallo-beta-lactamase. AID 1527. 290,000 tested, 0.89% active. inhibition, % at 5.6 µM. purified VIM-2, nitrocefin hydrolysis, epi-absorbance fluorescence;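 active means inhibition above the mean of all tested compounds plus 3 SD, cutoff set per screening run, cut at about 7.5% in these data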;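 further: red hydrolysis product quenches plate fluorescence so inhibitors raise well fluorescence; 0% = enzyme with DMSO and 100% = DMSO without enzyme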
PvdQ acylase = P. aeruginosa PvdQ acylase inhibition; 340,000 tested, 0.063% active; purified PvdQ acylase, fluorescence plate reader; inhibition, % at 10 µM; in the data active means inhibition above about 30%, passing the limit was not always enough;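 further: 0% = vehicle neutral wells and 100% = reference inhibitor wells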
* marks the source's active call; other numbers are inactive results.

Screening Cc1c(C)n(CCc2ccccc2)c2ncnc(NN)c12 returned IMP-1 inhibitor 1, PLC-beta3 inh -31, PLCg1 inh -20, VIM-2 inhibitor 7.8* and PvdQ acylase -5.
C[C@@H]1COc2cc(F)ccc2S(=O)(=O)N1C was read as PLC-beta3 inh 1 and PLCg1 inh 1.
Screening CNc1ccc(C=C2C=Cc3ccccc32)cc1 returned PLC-beta3 inh 7, PLCg1 inh 11* and PvdQ acylase -2.
Screening O=C1NC(=O)/C(=C/c2ccc(-c3cc(C(=O)O)ccc3Cl)o2)S1 returned IMP-1 inhibitor -2, PLC-beta3 inh -108, PLCg1 inh -95, VIM-2 inhibitor 6 and PvdQ acylase -14.
CCCCOCCCNC(=O)C[C@@H]1C[C@]2(C(=O)OCC)CCC3=C2N(CCC3)C1=O was read as PLC-beta3 inh 3 and PLCg1 inh 1.
For COC(=O)c1sc(-c2cccs2)cc1N the results were IMP-1 inhibitor 13*, PLC-beta3 inh -60, PLCg1 inh -40, VIM-2 inhibitor 3 and PvdQ acylase -3.
For CC(Nc1nc(N2CCN(S(C)(=O)=O)CC2)nc2ccccc12)c1ccccc1 (centres undefined) the results were IMP-1 inhibitor 4.5*, PLC-beta3 inh -49, PLCg1 inh -39, VIM-2 inhibitor 1 and PvdQ acylase -12.
For O=C(NCc1ccco1)O[C@@H]1CC[C@@]23CCCN2C(=O)CCC[C@H]3C1 the results were PLC-beta3 inh 3 and PLCg1 inh 0.
Screening CCOC(=O)c1ccc(N2C(=O)c3n[nH]c(-c4ccco4)c3C2c2cccc([N+](=O)[O-])c2)cc1 (centres undefined) returned IMP-1 inhibitor -3, PLC-beta3 inh 2, PLCg1 inh 13*, VIM-2 inhibitor -4 and PvdQ acylase -15.
`O=c1[nH]c2cc([N+](=O)[O-])c(NCCO)c([N+](=O)[O-])c2[nH]1` gave IMP-1 inhibitor -4, PLC-beta3 inh 1, PLCg1 inh 1, VIM-2 inhibitor -3 and PvdQ acylase 1.
Screening O=C(OC12CCCN(C1)/C(=C/c1ccc(Cl)cc1)C2)c1cccc(F)c1 (centres undefined) returned PLC-beta3 inh -2 and PLCg1 inh -1.
CCOC(=O)[C@@]12CCCC=C1N(CCc1ccc(Cl)cc1)C(=O)[C@H]2CC(=O)NCc1cccc2ccccc12 was read as PLC-beta3 inh 2 and PLCg1 inh 3.
`O=C(NCCCn1ccnc1)C(=O)NCC1OCCN1S(=O)(=O)c1ccc(Br)cc1` (centres undefined) gave IMP-1 inhibitor 7.0*, PLC-beta3 inh 2, PLCg1 inh 8, VIM-2 inhibitor -1 and PvdQ acylase -16.
Screening COc1ccccc1NC(=O)OC1CC2CC1[C@H]1CCCCN1[C@H]2C (some centres undefined) returned PLC-beta3 inh -3 and PLCg1 inh -6.
Screening O=C1CCN(S(=O)(=O)c2ccccc2)N1 returned IMP-1 inhibitor 0, PLC-beta3 inh 3, PLCg1 inh -2, VIM-2 inhibitor 9.7* and PvdQ acylase 2.
`O=C(c1ccc(Cl)cc1)N1CCCC(C(=O)N2CCN(c3ccccc3)CC2)C1` (centres undefined) gave IMP-1 inhibitor 0, PLC-beta3 inh -5, PLCg1 inh 1 and VIM-2 inhibitor 1.
`COc1cccc(/C=C2\CC3(OC(=O)c4cccc(F)c4)CCCN2C3)c1` (centres undefined) gave PLC-beta3 inh -6 and PLCg1 inh -2.
`Cc1ccc(-c2cc(-c3nnc(SCC(=O)Nc4ccc(OCc5ccccc5)cc4)n3N)[nH]n2)cc1` gave PLC-beta3 inh 2 and PLCg1 inh -1.
For COc1ccc(Oc2coc3cc(O)ccc3c2=O)cc1 the results were IMP-1 inhibitor 25*, PLC-beta3 inh -419, PLCg1 inh -345, VIM-2 inhibitor -1 and PvdQ acylase 9.
Screening Cc1cc(=O)[nH]c(-n2[nH]c3c(c2=O)CCCC3)n1 returned IMP-1 inhibitor 14*, PLC-beta3 inh -36, PLCg1 inh -27, VIM-2 inhibitor 1 and PvdQ acylase -11.
For CC(=O)C1(C(=O)Nc2cc(C)cc(C)c2)CC(c2ccccn2)=NO1 (centres undefined) the results were PLC-beta3 inh -4 and PLCg1 inh -4.
O=C(CCC(=O)c1cccs1)c1cccs1 was read as IMP-1 inhibitor 4.6*, PLC-beta3 inh 0, PLCg1 inh -1, VIM-2 inhibitor -2 and PvdQ acylase -3.

Screening results (PubChem BioAssay)
